# From ChEMBL document CHEMBL1124475, “The thieno[3,2-c]pyridine and furo[3,2-c]pyridine rings: new pharmacophores with potential antipsychotic activity” (J Med Chem, 1989)
# Active and inactive are the calls of the source. No cut-off for these calls is given here.
# Experiments:
# [1] = molecular target: Serotonin 1 (5-HT1) receptor (Rattus norvegicus, UniProt P28564+P30940+P19327+P28565); assay: Ability to bind at 5-hydroxytryptamine 1 receptor of rat hippocampus by displacing [3H]5-HT; type: tissue-based
# In short: (§1)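 Rat receptor radioligand displacement, five test-ligand concentrations used to calculate IC50, each assay in duplicate. Some compounds determined four times (in duplicate), with mean IC50 reported.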
# D(2) dopamine receptor [2] = molecular target: T1, D(2) dopamine receptor (Rattus norvegicus, UniProt P61169); assay: Ability to bind at dopamine receptor D2 of rat corpus striatum by displacing [3H]spiperone
# Rattus norvegicus [3] = assay: Conditioned avoidance response (CAR) when administered perorally; type: functional; conditions: po
# [4] = molecular target: T2, Serotonin 2 (5-HT2) receptor (Rattus norvegicus, UniProt P30994+P08909+P14842); assay: Ability to bind at 5-hydroxytryptamine 2 receptor of rat cortex by displacing [3H]spiperone
# [5] = molecular target: T3, 5-hydroxytryptamine receptor 1A (Rattus norvegicus, UniProt P19327); assay: Ability to bind at serotonin 5-hydroxytryptamine 1A receptors of rat hippocampus by displacing [3H]8-OH-DPAT; type: tissue-based; in short: as §1
# T3 sequence (P19327 whole entry): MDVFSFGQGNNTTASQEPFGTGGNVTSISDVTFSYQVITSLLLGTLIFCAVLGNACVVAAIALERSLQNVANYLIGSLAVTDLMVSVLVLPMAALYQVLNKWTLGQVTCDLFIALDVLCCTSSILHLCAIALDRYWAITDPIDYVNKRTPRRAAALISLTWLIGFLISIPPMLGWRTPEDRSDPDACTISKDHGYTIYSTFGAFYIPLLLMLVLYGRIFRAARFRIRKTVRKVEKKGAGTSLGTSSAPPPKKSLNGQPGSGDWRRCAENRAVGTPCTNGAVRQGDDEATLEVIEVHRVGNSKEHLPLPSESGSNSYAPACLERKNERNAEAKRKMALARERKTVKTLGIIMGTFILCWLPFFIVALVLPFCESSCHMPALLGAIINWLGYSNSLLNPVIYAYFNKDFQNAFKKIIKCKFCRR
# D(2) dopamine receptor [6] = molecular target: T1, D(2) dopamine receptor; assay: Ability to bind at Dopamine receptor D2 of rat corpus striatum by displacing [3H]spiperone; in short: as §1
# [7] = molecular target: T3, 5-hydroxytryptamine receptor 1A; assay: Ability to bind at 5-hydroxytryptamine 1A receptor of rat hippocampus by displacing [3H]8-OH-DPAT; type: tissue-based; in short: as §1
# [8] = molecular target: T4, Adrenergic receptor alpha-1 (Rattus norvegicus, UniProt P15823+P23944+P43140); assay: Ability to bind at Alpha-1 adrenergic receptor by displacing [3H]WB-4101; type: protein assay
# T4 sequence (P15823 whole entry): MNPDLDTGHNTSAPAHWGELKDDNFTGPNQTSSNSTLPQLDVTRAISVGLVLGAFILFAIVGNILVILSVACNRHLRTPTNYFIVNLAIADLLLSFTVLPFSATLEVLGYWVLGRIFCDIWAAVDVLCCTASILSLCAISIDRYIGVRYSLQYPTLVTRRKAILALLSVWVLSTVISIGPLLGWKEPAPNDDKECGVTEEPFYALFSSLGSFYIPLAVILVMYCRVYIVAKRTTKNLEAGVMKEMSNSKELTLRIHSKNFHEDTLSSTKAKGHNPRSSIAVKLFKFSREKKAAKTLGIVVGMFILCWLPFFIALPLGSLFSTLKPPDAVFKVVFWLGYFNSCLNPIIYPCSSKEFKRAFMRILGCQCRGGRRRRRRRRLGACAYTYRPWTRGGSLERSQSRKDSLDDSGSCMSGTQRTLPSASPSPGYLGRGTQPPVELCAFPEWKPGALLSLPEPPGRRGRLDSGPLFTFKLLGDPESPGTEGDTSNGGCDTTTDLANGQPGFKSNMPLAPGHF
# T4 sequence (P23944 whole entry): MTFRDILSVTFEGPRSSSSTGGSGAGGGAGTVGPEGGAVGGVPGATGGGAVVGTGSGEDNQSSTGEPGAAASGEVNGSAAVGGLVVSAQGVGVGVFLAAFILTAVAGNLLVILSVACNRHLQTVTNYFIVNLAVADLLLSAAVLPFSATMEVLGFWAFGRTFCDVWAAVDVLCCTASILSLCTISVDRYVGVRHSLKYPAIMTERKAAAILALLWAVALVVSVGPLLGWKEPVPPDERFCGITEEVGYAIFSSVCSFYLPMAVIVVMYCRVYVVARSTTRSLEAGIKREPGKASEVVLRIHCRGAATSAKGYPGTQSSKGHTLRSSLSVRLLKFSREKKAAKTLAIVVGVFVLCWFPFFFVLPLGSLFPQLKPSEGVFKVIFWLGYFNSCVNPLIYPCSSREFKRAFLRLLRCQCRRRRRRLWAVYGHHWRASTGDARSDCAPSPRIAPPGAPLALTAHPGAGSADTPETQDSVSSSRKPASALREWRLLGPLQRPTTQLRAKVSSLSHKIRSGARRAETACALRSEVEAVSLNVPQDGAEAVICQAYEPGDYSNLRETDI
# T4 sequence (P43140 whole entry): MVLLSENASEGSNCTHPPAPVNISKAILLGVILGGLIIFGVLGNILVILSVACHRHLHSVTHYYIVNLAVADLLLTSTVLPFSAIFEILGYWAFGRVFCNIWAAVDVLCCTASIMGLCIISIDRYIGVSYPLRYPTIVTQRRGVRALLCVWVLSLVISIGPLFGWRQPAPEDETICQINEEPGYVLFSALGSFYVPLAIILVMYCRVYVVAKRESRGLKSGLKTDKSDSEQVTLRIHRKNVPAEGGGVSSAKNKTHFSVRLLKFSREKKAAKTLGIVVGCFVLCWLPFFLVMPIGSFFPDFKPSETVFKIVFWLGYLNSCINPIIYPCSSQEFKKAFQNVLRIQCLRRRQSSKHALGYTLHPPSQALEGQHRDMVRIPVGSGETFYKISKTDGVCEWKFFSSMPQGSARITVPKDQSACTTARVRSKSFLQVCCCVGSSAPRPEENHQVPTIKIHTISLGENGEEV
# Rattus norvegicus [9] = assay: Blockade of apomorphine-induced stereotypy in rats when administered perorally; type: functional; conditions: po
# Rattus norvegicus [10] = assay: Blockade of Sidman-avoidance activity in rats when administered perorally; type: functional
# In short: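 Rats trained in once-daily Sidman sessions until stable; non-learners after 3 days replaced. Twelve rats dosed 30 min before session. Each rat compared with mean of its previous three drug-free days by paired t test. Testing continued to minimally effective dose; maximum usually 100 mg/kg. MED is mean over 12 animals.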
# [11] = molecular target: T4, Adrenergic receptor alpha-1; assay: Ability to bind at alpha-1 adrenergic receptor by displacing [3H]WB-4101; type: protein assay; in short: as §1
# [12] = molecular target: T2, Serotonin 2 (5-HT2) receptor; assay: Ability to bind at serotonin 5-hydroxytryptamine 2 receptors of rat cortex by displacing [3H]spiperone
# Mus musculus = assay: Blockade of apomorphine-induced climbing in mice when administered perorally; IA Inactive; type: functional, organism-based
# In short: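 Male mice habituated 30 min in individual cages, then dosed orally (distilled H2O or 0.5% Methocel suspension, 10 mL/kg) or vehicle. Apomorphine 1.5 mg/kg sc given 30 min later. Climbing scored at 10, 20, 30 min post-apomorphine. At least five animals per dose, maximum 100 mg/kg.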
# Rattus norvegicus [13] = assay: Induction of catalepsy in rats when administered perorally and maximum dose examined was 4 times the ED50 value established in CAR; Inactive; type: functional, organism-based
# T1 sequence (P61169 whole entry): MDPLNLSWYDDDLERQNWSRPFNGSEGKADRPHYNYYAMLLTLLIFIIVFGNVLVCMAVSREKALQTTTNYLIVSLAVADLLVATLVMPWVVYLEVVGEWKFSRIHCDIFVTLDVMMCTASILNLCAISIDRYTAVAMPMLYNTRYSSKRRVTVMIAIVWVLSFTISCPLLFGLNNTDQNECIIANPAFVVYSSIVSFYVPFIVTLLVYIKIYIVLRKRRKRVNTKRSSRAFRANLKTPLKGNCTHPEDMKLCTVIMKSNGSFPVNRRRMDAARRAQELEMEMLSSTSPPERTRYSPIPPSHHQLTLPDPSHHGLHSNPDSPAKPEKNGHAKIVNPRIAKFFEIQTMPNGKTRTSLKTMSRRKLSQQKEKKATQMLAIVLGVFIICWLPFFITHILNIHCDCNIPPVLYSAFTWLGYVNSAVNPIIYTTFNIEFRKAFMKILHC
Compound,IC50 [1] [µM],IC50 (D(2) dopamine receptor [2]) [µM],IC50 [5] [µM],IC50 (D(2) dopamine receptor [6]) [µM],IC50 [12] [µM],ED50 (Rattus norvegicus [3]) [mg/kg],also measured
Cc1cc2c(N3CCN(CCCCN4C(=O)CC(C)(C)CC4=O)CC3)nccc2o1.Cl,,,0.0049,0.708,,13.8,
CC1(C)CC(=O)N(CCCCN2CCN(c3nccc4occc34)CC2)C(=O)C1.Cl,,0.626,,,,4.2,IC50 [7]: 0.00864 µM; IC50 [8]: 0.047 µM
Cc1cc2c(N3CCN(CCCC(O)c4ccc(F)cc4)CC3)nccc2o1.Cl (configuration not stated),,,0.0062,,,23.2,
Cl.O=C1c2ccccc2C(=O)N1CCCCN1CCN(c2nccc3sccc23)CC1,0.0053,,0.0027,0.306,0.0028,38.9,IC50 [11]: 0.00069 µM
Cl.Cn1ccc2c(N3CCN(CCCCN4C(=O)COCC4=O)CC3)nccc21,,,,> 1,,> 100,
Cl.O=C1CSCC(=O)N1CCCCN1CCN(c2nccc3occc23)CC1,,,,> 1,,35.8,
Cl.O=C1c2ccccc2S(=O)(=O)N1CCCCN1CCN(c2nccc3sccc23)CC1,0.0023,,0.00068,0.32,0.0057,> 62.5,IC50 [11]: 0.0012 µM
Cl.Cn1ccc2c(N3CCN(CCCCN4C(=O)CC(C)(C)CC4=O)CC3)nccc21,,,,> 1,,67.2,
Cl.OC(CCCN1CCN(c2nccc3occc23)CC1)c1ccc(F)cc1 (configuration not stated),,,0.0124,0.339,0.0552,3.1,IC50 [11]: 0.0238 µM

# Second part, led by results:
IC50 [1] [µM],IC50 (D(2) dopamine receptor [2]) [µM],IC50 [5] [µM],IC50 (D(2) dopamine receptor [6]) [µM],IC50 [12] [µM],Compound,ED50 (Rattus norvegicus [3]) [mg/kg],also measured
0.0036,0.279,,,,Cc1cc2c(N3CCN(CCCCN4C(=O)SC5(CCCC5)C4=O)CC3)nccc2s1.Cl,35.4,IC50 [4]: 0.0434 µM
0.0081,0.0883,,,,Cl.O=C1SC2(CCCC2)C(=O)N1CCCCN1CCN(c2nccc3sccc23)CC1,11.6,IC50 [8]: 0.0305 µM; ED50 (Rattus norvegicus [9]): 35.2 mg/kg; MED50 (Rattus norvegicus [10]): 5 mg/kg; IC50 [4]: 0.0039 µM
,0.331,,,,Cl.O=C1SC2(CCCC2)C(=O)N1CCCCN1CCN(c2nccc3occc23)CC1,9.2,IC50 [8]: 0.0235 µM
0.0037,,,0.228,0.0709,CC1(C)CC(=O)N(CCCCN2CCN(c3nccc4sc(Br)cc34)CC2)C(=O)C1.Cl,65.3,IC50 [11]: 0.0272 µM
,,0.0025,,0.0191,Cl.O=C1CCCC(=O)N1CCCCN1CCN(c2nccc3sccc23)CC1,5.4,MED50 (Mus musculus): inactive; ED50 (Rattus norvegicus [9]): 55.6 mg/kg; ED50 (Rattus norvegicus [13]): inactive; MED (Rattus norvegicus [10]; po): 20 mg/kg
,0.517,,,,Cl.Cn1ccc2c(N3CCN(CCCCN4C(=O)SC5(CCCC5)C4=O)CC3)nccc21,59.5,IC50 [7]: 0.246 µM
0.0088,,0.0013,0.663,0.0042,CC1CC(=O)N(CCCCN2CCN(c3nccc4sccc34)CC2)C(=O)C1.Cl,2.9,MED50 (Mus musculus): inactive; ED50 (Rattus norvegicus [9]): 39.5 mg/kg; ED50 (Rattus norvegicus [13]): inactive
0.0253,0.44,,,,Cl.O=C1SC2(CCCC2)C(=O)N1CCCCN1CCN(c2nccc3sc(Br)cc23)CC1,> 100,IC50 [4]: 0.116 µM
,,0.00115,0.608,0.0067,O=C1CSCC(=O)N1CCCCN1CCN(c2nccc3sccc23)CC1,31.9,IC50 [11]: 0.0011 µM
,0.751,,,,Cc1cc2c(N3CCN(CCCCN4C(=O)SC5(CCCC5)C4=O)CC3)nccc2o1.Cl,28.4,IC50 [7]: 0.0022 µM; IC50 [8]: 0.0275 µM
